From ChEMBL document CHEMBL1667738, “Sesquiterpene benzoxazoles and sesquiterpene quinones from the marine sponge Dactylospongia elegans” (2011)

What was measured:
[1] = tested on: CHO-K1; experiment: Cytotoxicity against Chinese hamster CHO-K1 cells after 48 hrs by SRB assay; settings: Cricetulus griseus, CHO-K1, 48 h
[2] = tested on: NCI-H460; experiment: Cytotoxicity against human H460 cells after 48 hrs by SRB assay; assay type: functional; settings: NCI-H460, 48 h
Method in brief: (§1)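 Cells grown in RPMI 1640 with L-glutamine and 5% fetal bovine serum, in a humidified incubator at 37 °C and 5% CO2. Seeded at 5000 cells/well. Pure compounds dissolved in DMSO, serially diluted in medium, and tested at 10 concentrations between 66.7 and 0.01 µg/mL. Total protein measured by SRB at 490 nm at 0 and 48 h. GI50 taken against vehicle-only and time-zero readings.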

[3] = tested on: HT-29; experiment: Cytotoxicity against human HT-29 cells after 48 hrs by SRB assay; assay type: functional; settings: HT-29, 48 h
Method in brief: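 CHO-K1 (Chinese hamster ovary subclone) and HT-29 cells grown in MEM with Earle's salts, L-glutamine, nonessential amino acids and sodium pyruvate. Seeded at 5000 cells/well. Compounds dissolved in DMSO, serially diluted in medium, and tested at 10 concentrations spanning 66.7–0.01 µg/mL. SRB protein read at 490 nm at 0 and 48 h. GI50 derived against vehicle-only and time-zero values.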

[4] = tested on: SF-268; experiment: Cytotoxicity against human SF268 cells after 48 hrs by SRB assay; assay type: functional; settings: SF-268, 48 h
Method in brief: as §1

[5] = tested on: MCF7; experiment: Cytotoxicity against human MCF7 cells after 48 hrs by SRB assay; assay type: functional; settings: MCF7, 48 h
Method in brief: as §1

## C=C1CCC[C@@]23OC4=C(C[C@]2(C)[C@@H](C)CC[C@@]13C)C(=O)C(OC)=CC4=O [DACTYLOQUINONE B]
[1]
  GI50: 43 µM
[2]
  GI50: 30 µM
[3]
  GI50: 46 µM
[4]
  GI50: 32 µM
[5]
  GI50: 41 µM

## C=C1CCC[C@H]2[C@](C)(CC3=C(O)C(=O)C=C(NCC(=O)O)C3=O)[C@@H](C)CC[C@]12C [SMENOSPONGINE B]
[1]
  GI50: 3 µM
[2]
  GI50: 6 µM
[3]
  GI50: 6 µM
[4]
  GI50: 9.7 µM
[5]
  GI50: 10 µM

## C=C1CCC[C@H]2[C@](C)(Cc3c(O)c(O)cc4ncoc34)[C@@H](C)CC[C@]12C [NAKIJINOL B]
[1]
  GI50: 11 µM
[2]
  GI50: 24 µM
[3]
  GI50: 21 µM
[4]
  GI50: 24 µM
[5]
  GI50: 35 µM

## C=C1CCC[C@H]2[C@](C)(CC3=C(O)C(=O)C=C(NCCC(=O)O)C3=O)[C@@H](C)CC[C@]12C [SMENOSPONGINE C]
[1]
  GI50: 18 µM
[2]
  GI50: 14 µM
[3]
  GI50: 28 µM
[4]
  GI50: 20 µM
[5]
  GI50: 31 µM

## C=C1CCC[C@H]2[C@](C)(CC3=C(O)C(=O)C=C(OC)C3=O)[C@@H](C)CC[C@]12C [ILIMAQUINONE]
[1]
  GI50: 2 µM
[2]
  GI50: 1.8 µM
[3]
  GI50: 5.4 µM
[4]
  GI50: 2.7 µM
[5]
  GI50: 3.9 µM

## C=C1CCC[C@H]2[C@](C)(Cc3c(OC(C)=O)c(OC(C)=O)cc4ncoc34)[C@@H](C)CC[C@]12C [NAKIJINOL B DIACETATE]
[1]
  GI50: 5.2 µM
[2]
  GI50: 6.8 µM
[3]
  GI50: 15 µM
[4]
  GI50: 9 µM
[5]
  GI50: 19 µM
